Assay results: ChEMBL document CHEMBL1275312, “Synthesis of new pyrrolo[2,3-d]pyrimidine derivatives as antibacterial and antifungal agents” (2010)
In brackets after ≈: the same amount, converted by molar mass.

What was measured:
Type in all cases: functional
Escherichia coli [1] = assay: Antimicrobial activity against Escherichia coli NCTC 10416 by twofold serial dilution method
Outline: (§1)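 MIC by two-fold serial dilution, limited to compounds giving inhibition zones of at least 18 mm in the well diffusion screen. Strains: S. aureus NCTC-7447 and E. coli NCTC-10416 on Mueller-Hinton agar at 37 ± 1 °C; C. albicans ATCC-10145 on Sabouraud dextrose agar at 28 ± 1 °C. Inocula were colony suspensions in sterile saline. MIC taken as the lowest concentration (highest dilution) inhibiting growth.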

Staphylococcus aureus [2] = assay: Antimicrobial activity against Staphylococcus aureus NCTC 7447 by twofold serial dilution method; outline: as §1
Escherichia coli [3] = assay: Antimicrobial activity against Escherichia coli NCTC 10416 at 5 mg/ml after 24 hrs by agar well diffusion assay; details: NCTC 10416, 24 h, read-out: IZ
Outline: (§2)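 Agar well diffusion against S. aureus NCTC-7447 and E. coli NCTC-10416 (maintained on Mueller-Hinton agar, 24 h, 37 ± 1 °C) and C. albicans ATCC-10145 (Sabouraud dextrose agar, 48 h, 28 ± 1 °C). Inocula: colonies suspended in 5 mL sterile saline. Wells pre-incubated 1 h in refrigerator, then incubated 24 h at 37 °C (bacteria) or 48 h at 28 °C (fungi). Inhibition zone diameter measured. DMSO blank.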

Staphylococcus aureus [4] = assay: Antimicrobial activity against Staphylococcus aureus NCTC 7447 at 5 mg/ml after 24 hrs by agar well diffusion assay; details: NCTC 7447, 24 h, read-out: IZ; outline: as §2
Candida albicans = assay: Antimicrobial activity against Candida albicans ATCC 10145 at 5 mg/ml after 48 hrs by agar well diffusion assay; details: ATCC 10145, 48 h, read-out: IZ; outline: as §2

| Compound | MIC (Escherichia coli [1]) [µg/mL] | MIC (Staphylococcus aureus [2]) [µg/mL] | zone of inhibition at 5000 µg/mL (Escherichia coli [3]) [mm] | zone of inhibition at 5000 µg/mL (Staphylococcus aureus [4]) [mm] | zone of inhibition at 5000 µg/mL (Candida albicans) [mm] |
| --- | --- | --- | --- | --- | --- |
| Cc1ccc(-c2cc3c(N)nc(N)nc3n2-c2ccccc2)cc1 | 2500 (≈ 7.93 mM) | 620 (≈ 1.97 mM) | 19 | 25 | 23 |
| N=c1c2cc(-c3ccc(Br)cc3)n(-c3ccccc3)c2ncn1N | 1250 (≈ 3.29 mM) | 310 (≈ 0.815 mM) | 27 | 25 | 27 |
| N=c1c2cc(-c3ccc(Cl)cc3)n(-c3ccccc3)c2ncn1N | 1250 (≈ 3.72 mM) | 310 (≈ 0.923 mM) | 22 | 21 | 27 |
| Cc1ccc(-c2cc3c(=N)n(N)cnc3n2-c2ccccc2)cc1 | 2500 (≈ 7.93 mM) | 620 (≈ 1.97 mM) | 20 | 21 | 21 |
| N=c1c2cc(-c3ccc(F)cc3)n(-c3ccccc3)c2ncn1N |  |  | 15 | 17 | 15 |
| c1ccc(-c2cc3c(ncn4ncnc34)n2-c2ccccc2)cc1 |  |  | 16 | 13 | 17 |
| Brc1ccc(-c2cc3c(ncn4ncnc34)n2-c2ccccc2)cc1 |  |  | 14 | 19 | 19 |
| Clc1ccc(-c2cc3c(ncn4ncnc34)n2-c2ccccc2)cc1 |  |  | 18 | 17.5 | 18 |
| Cc1ccc(-c2cc3c(ncn4ncnc34)n2-c2ccccc2)cc1 |  |  |  |  | 11 |
| Fc1ccc(-c2cc3c(ncn4ncnc34)n2-c2ccccc2)cc1 |  |  | 16 | 17 | 17 |
| Clc1ncnc2c1cc(-c1ccccc1)n2-c1ccccc1 |  |  | 14 | 13 | 16.5 |
| Clc1ncnc2c1cc(-c1ccc(Br)cc1)n2-c1ccccc1 |  |  | 17 | 16 | 17 |
| Clc1ccc(-c2cc3c(Cl)ncnc3n2-c2ccccc2)cc1 |  |  | 13 | 12 | 12 |
| Cc1ccc(-c2cc3c(Cl)ncnc3n2-c2ccccc2)cc1 |  |  | 13 | 12 | 16 |
| Fc1ccc(-c2cc3c(Cl)ncnc3n2-c2ccccc2)cc1 |  |  | 13 | 15 | 15 |
| NNc1ncnc2c1cc(-c1ccccc1)n2-c1ccccc1 | 2500 (≈ 8.3 mM) | 620 (≈ 2.06 mM) | 18 | 27 | 31 |
| NNc1ncnc2c1cc(-c1ccc(Br)cc1)n2-c1ccccc1 |  | 620 (≈ 1.63 mM) | 15 | 25 | 23 |
| NNc1ncnc2c1cc(-c1ccc(Cl)cc1)n2-c1ccccc1 |  |  | 16 | 17 | 19 |
| Cc1ccc(-c2cc3c(NN)ncnc3n2-c2ccccc2)cc1 |  |  | 13 | 14 | 17 |
| NNc1ncnc2c1cc(-c1ccc(F)cc1)n2-c1ccccc1 | 1250 (≈ 3.91 mM) | 310 (≈ 0.971 mM) | 20 | 31 | 32 |
| c1ccc(-c2cc3c(ncn4nnnc34)n2-c2ccccc2)cc1 |  |  | 16 | 16 | 17 |
| Brc1ccc(-c2cc3c(ncn4nnnc34)n2-c2ccccc2)cc1 |  |  | 15 | 16 | 17 |

| Compound | MIC (Escherichia coli [1]) [µg/mL] | MIC (Staphylococcus aureus [2]) [µg/mL] | zone of inhibition at 5000 µg/mL (Escherichia coli [3]) [mm] | zone of inhibition at 5000 µg/mL (Staphylococcus aureus [4]) [mm] | zone of inhibition at 5000 µg/mL (Candida albicans) [mm] |
| --- | --- | --- | --- | --- | --- |
| Clc1ccc(-c2cc3c(ncn4nnnc34)n2-c2ccccc2)cc1 |  |  | 15 | 14 | 17 |
| Fc1ccc(-c2cc3c(ncn4nnnc34)n2-c2ccccc2)cc1 |  |  |  |  | 11 |
| Nc1ncnc2c1cc(-c1ccccc1)n2-c1ccccc1 |  |  | 14 | 15 | 20 |
| Nc1ncnc2c1cc(-c1ccc(Cl)cc1)n2-c1ccccc1 |  |  | 16 | 17 | 16 |
| Cc1ccc(-c2cc3c(N)ncnc3n2-c2ccccc2)cc1 |  | 2500 (≈ 8.32 mM) | 14 | 23 | 25 |
| C/C=N\c1ncnc2c1cc(-c1ccccc1)n2-c1ccccc1 |  | 1250 (≈ 4 mM) | 16 | 21 | 21 |
| C/C=N\c1ncnc2c1cc(-c1ccc(Cl)cc1)n2-c1ccccc1 |  |  | 16 | 17 | 17 |
| C/C=N/c1ncnc2c1cc(-c1ccc(C)cc1)n2-c1ccccc1 |  |  | 17 | 16 | 15 |
| Nc1nc(N)c2cc(-c3ccccc3)n(-c3ccccc3)c2n1 |  | 620 (≈ 2.06 mM) | 13 | 24 | 24 |
| Nc1nc(N)c2cc(-c3ccc(Cl)cc3)n(-c3ccccc3)c2n1 |  | 1250 (≈ 3.72 mM) | 14 | 24 | 23 |
| Cc1nc(N)c2cc(-c3ccccc3)n(-c3ccccc3)c2n1 | 2500 (≈ 8.32 mM) | 1250 (≈ 4.16 mM) | 18 | 20 | 21 |
| Cc1nc(N)c2cc(-c3ccc(Cl)cc3)n(-c3ccccc3)c2n1 |  | 620 (≈ 1.85 mM) | 14 | 25 | 24 |
| Cc1ccc(-c2cc3c(N)nc(C)nc3n2-c2ccccc2)cc1 |  |  | 14 | 17 | 16 |
| CCO/C=N/c1c(C#N)cc(-c2ccccc2)n1-c1ccccc1 |  |  | 17 | 16 | 19 |
| CCO/C=N/c1c(C#N)cc(-c2ccc(Br)cc2)n1-c1ccccc1 |  |  |  |  | 11 |
| CCO/C=N/c1c(C#N)cc(-c2ccc(Cl)cc2)n1-c1ccccc1 |  |  |  |  | 11 |
| CCO/C=N/c1c(C#N)cc(-c2ccc(C)cc2)n1-c1ccccc1 |  |  | 11 |  |  |
| CCO/C=N/c1c(C#N)cc(-c2ccc(F)cc2)n1-c1ccccc1 |  |  | 13 | 13 | 16 |
| N=c1c2cc(-c3ccccc3)n(-c3ccccc3)c2ncn1N |  | 1250 (≈ 4.15 mM) | 16 | 21 | 23 |
| CC1(C)S[C@@H]2[C@H](NC(=O)[C@H](N)c3ccccc3)C(=O)N2[C@H]1C(=O)O [AMPICILLIN] | 1250 (≈ 3.58 mM) | 620 (≈ 1.77 mM) | 9 | 9 |  |
| OC(Cn1cncn1)(Cn1cncn1)c1ccc(F)cc1F [FLUCONAZOLE] |  |  |  |  | 26 |
| CN(C)[C@@H]1C(O)=C(C(N)=O)C(=O)[C@@]2(O)C(O)=C3C(=O)c4c(O)cccc4[C@@](C)(O)[C@H]3C[C@@H]12 [TETRACYCLINE] |  |  | 18 | 20 |  |
